In ChEMBL document CHEMBL1687745 (Antimicrob Agents Chemother, 2009):
≈ marks a conversion by molar mass, not a printed value. Calls of active or inactive are those of the source. No cut-off for these calls is given here.

Legend:
[1] = tested on: Bacillus anthracis; assay: Antimicrobial activity against Bacillus anthracis Sterne vegetative cells by broth microdilution method; format: functional
[2] = tested on: Bacillus anthracis; assay: Antimicrobial activity against Bacillus anthracis Sterne spores by broth microdilution method; format: functional
[3] = tested on: Bacillus subtilis; assay: Inhibition of DNA synthesis in Bacillus subtilis BD54 at 5 X MIC by [3H]thymidine incorporation assay; format: functional, organism-based
How it was run: (§1)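 Precursors were [methyl-3H]thymidine (DNA), [5-3H]uridine (RNA), L-[4,5-3H]leucine (protein) and N-acetyl-D-[1-3H]glucosamine (cell wall). Samples taken over time, precipitated with equal volume of ice-cold 20% TCA, filtered on glass fibre, and counted. cpm plotted against time.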

[4] = tested on: Bacillus subtilis; assay: Inhibition of RNA synthesis in Bacillus subtilis BD54 at 5 X MIC by [5-3H]uridine incorporation assay; format: functional; how it was run: as §1
[5] = tested on: Bacillus subtilis; assay: Inhibition of protein synthesis in Bacillus subtilis BD54 at 5 X MIC by L-[4,5-3H]leucine incorporation assay; format: functional, organism-based; how it was run: as §1
[6] = tested on: Bacillus subtilis; assay: Inhibition of cell wall synthesis in Bacillus subtilis BD54 at 5 X MIC by N-acetyl-D-[1-3H] glucosamine incorporation assay; format: functional; how it was run: as §1

## C(=C\c1cc2cc(C3=NCCN3)ccc2o1)/c1cc2cc(C3=NCCN3)ccc2[nH]1
[1]
  MIC: > 19 µg/mL
[2]
  MIC: 19 µg/mL (≈ 48 µM)

## N=C(N)c1ccc(-c2[nH]c3cc(C(=N)N)ccc3c2N)cc1
[1]
  MIC: > 15 µg/mL
[2]
  MIC: > 15 µg/mL

## c1cc(-c2cc3ccc(C4=NCCN4)cc3s2)ccc1C1=NCCN1
[1]
  MIC: > 17 µg/mL
[2]
  MIC: > 17 µg/mL

## O=C(Nc1ccc(C2=NCCN2)cc1)c1cc2ccc(C3=NCCN3)cc2o1
[1]
  MIC: > 18 µg/mL
[2]
  MIC: > 18 µg/mL

## N=C(N)c1ccc2[nH]c(/C=C/c3nc4cc(C(=N)N)ccc4[nH]3)nc2c1
[1]
  MIC: > 17 µg/mL
[2]
  MIC: > 17 µg/mL

## CO[C@H]1/C=C/O[C@@]2(C)Oc3c(C)c(O)c4c(O)c(c(/C=N/N5CCN(C)CC5)c(O)c4c3C2=O)NC(=O)/C(C)=C\C=C\[C@H](C)[C@H](O)[C@@H](C)[C@@H](O)[C@@H](C)[C@H](OC(C)=O)[C@@H]1C
[3]
  inhibition: Active
[4]
  inhibition: Active
[5]
  inhibition: Active
[6]
  inhibition: Active

## C(/C=C/c1cc2cc(C3=NCCN3)ccc2o1)=C\c1ccc(C2=NCCN2)cc1
[1]
  MIC: 18.2 µg/mL (≈ 47.6 µM)
[2]
  MIC: 18.2 µg/mL (≈ 47.6 µM)

## c1cc(-c2nc3cc(-c4nc5ccc(C6=NCCN6)cc5[nH]4)ccc3[nH]2)ccc1C1=NCCN1
[1]
  MIC: 22.3 µg/mL (≈ 49.9 µM)
[2]
  MIC: 1.4 µg/mL (≈ 3.14 µM)

## Cc1c(/C=C/c2oc3ccc(C(=N)N)cc3c2C)oc2cc(C(=N)N)ccc12
[1]
  MIC: > 18 µg/mL
[2]
  MIC: > 18 µg/mL

## C(=C\c1cc2cc(C3=NCCN3)ccc2[nH]1)/c1ccc(C2=NCCN2)cc1
[1]
  MIC: > 17 µg/mL
[2]
  MIC: > 17 µg/mL

## N=C(N)c1ccc(-c2nc3cc(C(=N)N)ccc3[nH]2)cc1
[1]
  MIC: > 14 µg/mL
[2]
  MIC: > 14 µg/mL

## O=C(N[C@H](CO)[C@H](O)c1ccc([N+](=O)[O-])cc1)C(Cl)Cl
[3]
  inhibition: Active
[4]
  inhibition: Active
[5]
  inhibition: Active
[6]
  inhibition: Active

## N=C(N)c1ccc(-c2cc(-c3ccc(C(=N)N)cc3)on2)cc1
[1]
  MIC: > 15 µg/mL
[2]
  MIC: > 15 µg/mL

## N=C(N)N/N=C/c1ccc2cc(-c3ccc(/C=N/N=C(N)N)cc3)sc2c1
[1]
  MIC: 18 µg/mL (≈ 47.6 µM)
[2]
  MIC: 4.5 µg/mL (≈ 11.9 µM)

## C(=C\c1cc2ccc(C3=NCCN3)cc2[nH]1)/c1ccc2cc(C3=NCCN3)[nH]c2c1
[1]
  MIC: 18.7 µg/mL (≈ 47.4 µM)
[2]
  MIC: 9.3 µg/mL (≈ 23.6 µM)

## N=C(N)c1ccc(Oc2ccc(-c3cc4ccc(C(=N)N)cc4[nH]3)cc2)cc1
[1]
  MIC: 4 µg/mL (≈ 10.8 µM)
[2]
  MIC: 4 µg/mL (≈ 10.8 µM)

## C(=C\c1cc2cc(C3=NCCN3)ccc2o1)/c1cc2cc(C3=NCCN3)ccc2o1
[1]
  MIC: > 19 µg/mL
[2]
  MIC: > 19 µg/mL

## N=C(N)c1ccc2cc(/C=C/c3cc4ccc(C(=N)N)cc4o3)[nH]c2c1
[1]
  MIC: 4.2 µg/mL (≈ 12.2 µM)
[2]
  MIC: 2.1 µg/mL (≈ 6.12 µM)

## C(=C\c1nc2ccccc2[nH]1)/c1nc2ccccc2[nH]1
[1]
  MIC: > 10 µg/mL
[2]
  MIC: > 10 µg/mL

## N=C(N)c1ccc2oc(/C=C/c3cc4cc(C(=N)N)ccc4s3)cc2c1
[1]
  MIC: 17 µg/mL (≈ 47.2 µM)
[2]
  MIC: 8.7 µg/mL (≈ 24.1 µM)

## N=C(N)c1ccc2oc(/C=C/c3cc4ccc(C(=N)N)cc4o3)cc2c1
[1]
  MIC: > 17 µg/mL
[2]
  MIC: > 17 µg/mL

## c1cc(-c2cc3cc(C4=NCCN4)ccc3s2)ccc1C1=NCCN1
[1]
  MIC: > 17 µg/mL
[2]
  MIC: > 17 µg/mL

## CN[C@H](CC(C)C)C(=O)N[C@H]1C(=O)N[C@@H](CC(N)=O)C(=O)N[C@H]2C(=O)N[C@H]3C(=O)N[C@H](C(=O)N[C@H](C(=O)O)c4cc(O)cc(O)c4-c4cc3ccc4O)[C@H](O)c3ccc(c(Cl)c3)Oc3cc2cc(c3O[C@@H]2O[C@H](CO)[C@@H](O)[C@H](O)[C@H]2O[C@H]2C[C@](C)(N)[C@H](O)[C@H](C)O2)Oc2ccc(cc2Cl)[C@H]1O
[3]
  inhibition: Active
[4]
  inhibition: Active
[5]
  inhibition: Active
[6]
  inhibition: Active

## N=C(N)c1ccc2cc(/C=C/c3cc4ccc(C(=N)N)cc4o3)oc2c1
[1]
  MIC: 17 µg/mL (≈ 49.4 µM)
[2]
  MIC: 8.3 µg/mL (≈ 24.1 µM)

## N=C(N)c1ccc2oc(CCc3cc4cc(C(=N)N)ccc4o3)cc2c1
[1]
  MIC: > 17 µg/mL
[2]
  MIC: > 17 µg/mL

## C(=C\c1cc2ccc(C3=NCCN3)cc2o1)/c1cc2cc(C3=NCCN3)ccc2[nH]1
[1]
  MIC: > 19 µg/mL
[2]
  MIC: 19 µg/mL (≈ 48 µM)

## N=C(N)Nc1ccc(-c2cc3cc(NC(=N)N)ccc3s2)cc1
[1]
  MIC: > 16 µg/mL
[2]
  MIC: 15.9 µg/mL (≈ 49 µM)

## Nc1ccc(C2=Cc3ccc(N)cc3S2(=O)=O)cc1
[1]
  MIC: > 11 µg/mL
[2]
  MIC: > 11 µg/mL

## C(=C\c1cc2cc(C3=NCCN3)ccc2s1)/c1ccc(C2=NCCN2)cc1
[1]
  MIC: 17.8 µg/mL (≈ 47.8 µM)
[2]
  MIC: 17.8 µg/mL (≈ 47.8 µM)

## C(/C=C/c1cc2cc(C3=NCCN3)ccc2o1)=C\c1cc2cc(C3=NCCN3)ccc2o1
[1]
  MIC: 19.8 µg/mL (≈ 46.9 µM)
[2]
  MIC: 9.9 µg/mL (≈ 23.4 µM)

## C(=C\c1cc2ccc(C3=NCCN3)cc2o1)/c1cc2ccc(C3=NCCN3)cc2o1
[1]
  MIC: 19 µg/mL (≈ 47.9 µM)
[2]
  MIC: 19 µg/mL (≈ 47.9 µM)

## C(=C\c1cc2ccc(C3=NCCN3)cc2[nH]1)/c1ccc(C2=NCCN2)cc1
[1]
  MIC: > 17 µg/mL
[2]
  MIC: 8.6 µg/mL (≈ 24.2 µM)

## N=C(N)c1ccc2oc(/C=C/C=C/c3cc4cc(C(=N)N)ccc4o3)cc2c1
[1]
  MIC: 18 µg/mL (≈ 48.6 µM)
[2]
  MIC: 2.2 µg/mL (≈ 5.94 µM)

## N=C(N)c1ccc(-c2cc3ccc(C(=N)N)cc3s2)cc1
[1]
  MIC: > 19 µg/mL
[2]
  MIC: > 19 µg/mL

## Cc1cc(N)c2cc(NC(=O)Nc3ccc4nc(C)cc(N)c4c3)ccc2n1 [AMINOQUINURIDE]
[1]
  MIC: 17.8 µg/mL (≈ 47.8 µM)
[2]
  MIC: 4.5 µg/mL (≈ 12.1 µM)

## C(=C\c1cc2ccc(C3=NCCN3)cc2[nH]1)/c1ccc(Oc2ccc(C3=NCCN3)cc2)cc1
[1]
  MIC: 2.6 µg/mL (≈ 5.81 µM)
[2]
  MIC: 2.6 µg/mL (≈ 5.81 µM)

## OCCn1c(/C=C/c2nc3ccccc3[nH]2)nc2ccccc21
[1]
  MIC: > 12 µg/mL
[2]
  MIC: > 12 µg/mL

## Cc1c(/C=C/c2cc3cc(C(=N)N)ccc3o2)oc2cc(C(=N)N)ccc12
[1]
  MIC: > 17 µg/mL
[2]
  MIC: > 17 µg/mL

## N=C(N)c1ccc(-c2[nH]c3cc(C(=N)N)ccc3c2-c2ccccc2)cc1
[1]
  MIC: 17 µg/mL (≈ 48.1 µM)
[2]
  MIC: 9 µg/mL (≈ 25.5 µM)

## O=C(Nc1ccc(C2=NCCN2)cc1)c1cc2cc(C3=NCCN3)ccc2o1
[1]
  MIC: > 18 µg/mL
[2]
  MIC: 18 µg/mL (≈ 48.2 µM)

## N=C(N)c1ccc(-c2ccc(-c3ccc(C(=N)N)cc3)s2)cc1
[1]
  MIC: > 16 µg/mL
[2]
  MIC: 16 µg/mL (≈ 49.9 µM)

## N=C(N)c1ccc(/C=C/c2cc3cc(C(=N)N)ccc3[nH]2)cc1
[1]
  MIC: > 15 µg/mL
[2]
  MIC: 15 µg/mL (≈ 49.4 µM)

## c1cc(-c2cc3ccc(C4=NCCN4)cc3[nH]2)ccc1C1=NCCN1
[1]
  MIC: > 16 µg/mL
[2]
  MIC: > 16 µg/mL

## N/C(=N\O)c1ccc2oc(/C=C/c3cc4cc(/C(N)=N/O)ccc4o3)cc2c1
[1]
  MIC: > 23 µg/mL
[2]
  MIC: > 23 µg/mL

## N=C(N)c1ccc(/C=C/c2cc3cc(C(=N)N)ccc3o2)cc1
[1]
  MIC: > 15 µg/mL
[2]
  MIC: > 15 µg/mL

## N=C(N)c1ccc2[nH]c(/C=C/c3cc4ccc(C(=N)N)cc4o3)cc2c1
[1]
  MIC: > 17 µg/mL
[2]
  MIC: 8 µg/mL (≈ 23.3 µM)

## c1cc2cc(-c3cc4ccc(C5=NCCN5)cc4[nH]3)[nH]c2cc1C1=NCCN1
[1]
  MIC: 1.1 µg/mL (≈ 2.99 µM)
[2]
  MIC: 0.6 µg/mL (≈ 1.63 µM)

## O=C(Nc1ccc(C2=NCCN2)cc1)c1cc2ccc(C3=NCCN3)cc2[nH]1
[1]
  MIC: 17.8 µg/mL (≈ 47.8 µM)
[2]
  MIC: 8.9 µg/mL (≈ 23.9 µM)

## N=C(N)c1ccc2oc(CCc3cc4ccc(C(=N)N)cc4[nH]3)cc2c1
[1]
  MIC: 8.4 µg/mL (≈ 24.3 µM)
[2]
  MIC: 8.4 µg/mL (≈ 24.3 µM)

## N=C(N)c1ccc(/C=C/c2cc3ccc(C(=N)N)cc3[nH]2)cc1
[1]
  MIC: 15 µg/mL (≈ 49.4 µM)
[2]
  MIC: 7.5 µg/mL (≈ 24.7 µM)

## c1cc(-c2[nH]c3cc(C4=NCCN4)ccc3c2-c2cc3ccc(C4=NCCN4)cc3[nH]2)ccc1C1=NCCN1
[1]
  MIC: 24.9 µg/mL (≈ 48.6 µM)
[2]
  MIC: 24.9 µg/mL (≈ 48.6 µM)

## N=C(N)c1ccc(NC(=O)c2cc3ccc(C(=N)N)cc3o2)cc1
[1]
  MIC: > 16 µg/mL
[2]
  MIC: > 16 µg/mL

## C(=C\c1cc2cc(C3=NCCN3)ccc2o1)/c1ccc(C2=NCCN2)cc1
[1]
  MIC: 17.2 µg/mL (≈ 48.3 µM)
[2]
  MIC: 17.2 µg/mL (≈ 48.3 µM)

## N=C(N)c1ccc2cc(C(=N)N)[nH]c2c1
[1]
  MIC: > 11 µg/mL
[2]
  MIC: > 11 µg/mL

## N=C(N)c1ccc2oc(/C=C/C=C/C=C/c3cc4cc(C(=N)N)ccc4o3)cc2c1
[1]
  MIC: 9.4 µg/mL (≈ 23.7 µM)
[2]
  MIC: 2.3 µg/mL (≈ 5.8 µM)

## N=C(N)c1ccc(/C=C/C=C/c2cc3cc(C(=N)N)ccc3o2)cc1
[1]
  MIC: 16.1 µg/mL (≈ 48.7 µM)
[2]
  MIC: 8.1 µg/mL (≈ 24.5 µM)

## N=C(N)c1ccc(-c2cc3cc(C(=N)N)ccc3s2)cc1
[1]
  MIC: > 15 µg/mL
[2]
  MIC: > 15 µg/mL

## N=C(N)c1ccc(-n2cc3cc(C(=N)N)ccc3n2)cc1
[1]
  MIC: > 14 µg/mL
[2]
  MIC: > 14 µg/mL

## Cc1cc2nc(/C=C/c3nc4cc(C)c(C)cc4[nH]3)[nH]c2cc1C
[1]
  MIC: > 13 µg/mL
[2]
  MIC: > 13 µg/mL

## C(=C\c1cc2ccc(C3=NCCN3)cc2o1)/c1cc2ccc(C3=NCCN3)cc2[nH]1
[1]
  MIC: 19 µg/mL (≈ 48 µM)
[2]
  MIC: 4.7 µg/mL (≈ 11.9 µM)

## N=C(N)c1ccc(-n2nc3ccc(C(=N)N)cc3n2)cc1
[1]
  MIC: > 14 µg/mL
[2]
  MIC: > 14 µg/mL
